Results published in ChEMBL document CHEMBL3351461, “Discovery of novel, dual mechanism ERK inhibitors by affinity selection screening of an inactive kinase” (J Med Chem, 2014).
Active and inactive are the calls of the source. The rule behind the calls is not given here.

Experiments:
[1] = tested on: A2058; assay: Cytotoxicity against human A2058 cells expressing BRAF mutant after 3 days by proliferation assay; format: functional, cell-based; conditions: A2058, 72 h
Method in brief: (§1)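 A2058, Colo-205 (2000 cells/well) or A375SM (1500 cells/well) in RPMI1640 with 10% FBS and penicillin–streptomycin, on collagen-coated plates. Cells attach for 2 h, then compound is added in DMSO (final 1.0% or 0.1%). Incubated 3 days at 37 °C, 5% CO2. Viability read by CellTiter-Glo luminescence.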

[2] = molecular target: T1, Mitogen-activated protein kinase 1 (Homo sapiens, UniProt P28482); assay: Inhibition of activated ERK2 (unknown origin) using IMAP peptide substrate after 30 mins by activated ERK2 assay
Method in brief: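 IMAP fluorescence-polarization assay. Started with 1 μM substrate peptide (100 nM fluorescein-labelled) and 30 μM ATP. Run 30 min, stopped with IMAP beads, read after 30 min. N = 2.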

[3] = molecular target: Tyrosine-protein kinase ABL1 (Homo sapiens, UniProt P00519); assay: Inhibition of ABL (unknown origin)
[4] = molecular target: RAC-alpha serine/threonine-protein kinase (Homo sapiens, UniProt P31749); assay: Inhibition of AKT1 (unknown origin)
[5] = molecular target: Cyclin-dependent kinase 2 (Homo sapiens, UniProt P24941); assay: Inhibition of CDK2 (unknown origin)
[6] = molecular target: Serine/threonine-protein kinase B-raf (Homo sapiens, UniProt P15056); assay: Inhibition of B-RAF (unknown origin)
[7] = molecular target: Serine/threonine-protein kinase Chk1 (Homo sapiens, UniProt O14757); assay: Inhibition of CHK1 (unknown origin)
[8] = molecular target: Casein kinase I isoform delta (Homo sapiens, UniProt P48730); assay: Inhibition of CSNK1D (unknown origin)
[9] = molecular target: Testis-specific serine/threonine-protein kinase 2 (Homo sapiens, UniProt Q96PF2); assay: Inhibition of TSSK2 (unknown origin)
[10] = molecular target: Ephrin type-B receptor 4 (Homo sapiens, UniProt P54760); assay: Inhibition of EPHB4 (unknown origin)
[11] = molecular target: Receptor-type tyrosine-protein kinase FLT3 (Homo sapiens, UniProt P36888); assay: Inhibition of FLT3 (unknown origin)
[12] = molecular target: Insulin-like growth factor 1 receptor (Homo sapiens, UniProt P08069); assay: Inhibition of IGF1R (unknown origin)
[13] = molecular target: Inhibitor of nuclear factor kappa-B kinase subunit beta (Homo sapiens, UniProt O14920); assay: Inhibition of IKKbeta (unknown origin)
[14] = molecular target: Interleukin-1 receptor-associated kinase 4 (Homo sapiens, UniProt Q9NWZ3); assay: Inhibition of IRAK4 (unknown origin)
[15] = molecular target: Tyrosine-protein kinase JAK2 (Homo sapiens, UniProt O60674); assay: Inhibition of JAK2 (unknown origin)
[16] = molecular target: Tyrosine-protein kinase Lck (Homo sapiens, UniProt P06239); assay: Inhibition of LCK (unknown origin)
[17] = molecular target: Hepatocyte growth factor receptor (Homo sapiens, UniProt P08581); assay: Inhibition of MET (unknown origin)
[18] = molecular target: Serine/threonine-protein kinase 3 (Homo sapiens, UniProt Q13188); assay: Inhibition of MST2 (unknown origin)
[19] = molecular target: Serine/threonine-protein kinase Nek2 (Homo sapiens, UniProt P51955); assay: Inhibition of NEK2 (unknown origin)
[20] = molecular target: Protein kinase C alpha type (Homo sapiens, UniProt P17252); assay: Inhibition of PKCA (unknown origin)
[21] = molecular target: Serine/threonine-protein kinase PLK3 (Homo sapiens, UniProt Q9H4B4); assay: Inhibition of PLK3 (unknown origin)
[22] = molecular target: Rho-associated protein kinase 2 (Homo sapiens, UniProt O75116); assay: Inhibition of ROCK2 (unknown origin)
[23] = molecular target: Ribosomal protein S6 kinase alpha-3 (Homo sapiens, UniProt P51812); assay: Inhibition of RSK2 (unknown origin)
[24] = molecular target: Epidermal growth factor receptor (Homo sapiens, UniProt P00533); assay: Inhibition of EGFR (unknown origin)
[25] = molecular target: Mitogen-activated protein kinase 11 (Homo sapiens, UniProt Q15759); assay: Inhibition of p38beta (unknown origin)
[26] = molecular target: Dual specificity mitogen-activated protein kinase kinase 1 (Homo sapiens, UniProt Q02750); assay: Inhibition of MEK1 (unknown origin)
[27] = molecular target: Vascular endothelial growth factor receptor 1 (Homo sapiens, UniProt P17948); assay: Inhibition of VEGFR1 (unknown origin)
[28] = molecular target: Cyclin-dependent kinase 4 (Homo sapiens, UniProt P11802); assay: Inhibition of CDK4 (unknown origin)
[29] = molecular target: Glycogen synthase kinase-3 beta (Homo sapiens, UniProt P49841); assay: Inhibition of GSK3beta (unknown origin)
[30] = molecular target: Cyclin-dependent kinase 6 (Homo sapiens, UniProt Q00534); assay: Inhibition of CDK6 (unknown origin)
[31] = tested on: A2058; assay: Inhibition of RSK phosphorylation in human A2058 cells after 4 hrs by immunoblotting analysis; format: cell-based
[32] = molecular target: Mitogen-activated protein kinase 3 (Homo sapiens) (UniProt P27361); assay: Inhibition of ERK1 phosphorylation in human A2058 cells after 4 hrs by immunoblotting analysis; format: cell-based
Method in brief: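 A2058 cells treated 4 h at 37 °C with 0–10000 nM compound (150, 312, 625, 1250, 2500, 5000, 10000 nM). Equal-protein lysates immunoblotted for phospho-ERK1,2 and total ERK1,2, developed by ECL. A MEK inhibitor serves as positive control.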

[33] = Cytotoxicity against human A375SM cells expressing BRAF mutant after 3 days by proliferation assay; format: functional, cell-based; conditions: A375-SM, 72 h; method in brief: as §1
[34] = tested on: COLO 205; assay: Cytotoxicity against human COLO205 cells expressing BRAF mutant after 3 days by proliferation assay; format: functional, cell-based; conditions: COLO 205, 72 h; method in brief: as §1
[35] = tested on: CHL-1; assay: Cytotoxicity against human CHL-1 cells expressing wild type BRAF after 3 days by proliferation assay; format: functional, cell-based; conditions: CHL-1, 72 h
[36] = molecular target: T2, Dual specificity mitogen-activated protein kinase kinase; MEK1/2 (Homo sapiens) (UniProt P36507+Q02750); assay: Binding affinity to unphosphorylated MEK (unknown origin) by temperature dependent fluorescence (TdF) assay
[37] = molecular target: T2, Dual specificity mitogen-activated protein kinase kinase; MEK1/2 (Homo sapiens); assay: Binding affinity to phosphorylated MEK (unknown origin) by temperature dependent fluorescence (TdF) assay
[38] = molecular target: T1, Mitogen-activated protein kinase 1; assay: Binding to phosphorylated ERK2 (unknown origin) by temperature dependent fluorescence (TdF) assay
[39] = molecular target: T1, Mitogen-activated protein kinase 1; assay: Binding to unphosphorylated ERK2 (unknown origin) by temperature dependent fluorescence (TdF) assay
[40] = molecular target: Mitogen-activated protein kinase 1 (Mus musculus) (UniProt P63085); assay: Inhibition of inactive ERK2 (mouse) coupled with human MEK1 using IMAP peptide substrate after 30 mins by coupled ERK2 assay

T1 sequence (P28482 whole entry): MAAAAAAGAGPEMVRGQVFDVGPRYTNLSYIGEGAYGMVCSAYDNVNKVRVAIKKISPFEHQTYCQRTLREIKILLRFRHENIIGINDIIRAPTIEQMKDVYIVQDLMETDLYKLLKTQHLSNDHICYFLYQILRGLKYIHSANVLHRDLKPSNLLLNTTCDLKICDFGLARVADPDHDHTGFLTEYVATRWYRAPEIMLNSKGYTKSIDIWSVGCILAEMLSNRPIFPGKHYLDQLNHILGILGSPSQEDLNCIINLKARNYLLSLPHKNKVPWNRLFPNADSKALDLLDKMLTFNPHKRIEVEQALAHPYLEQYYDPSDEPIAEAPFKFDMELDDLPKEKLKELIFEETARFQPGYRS
T2 sequence (P36507 whole entry, looked up): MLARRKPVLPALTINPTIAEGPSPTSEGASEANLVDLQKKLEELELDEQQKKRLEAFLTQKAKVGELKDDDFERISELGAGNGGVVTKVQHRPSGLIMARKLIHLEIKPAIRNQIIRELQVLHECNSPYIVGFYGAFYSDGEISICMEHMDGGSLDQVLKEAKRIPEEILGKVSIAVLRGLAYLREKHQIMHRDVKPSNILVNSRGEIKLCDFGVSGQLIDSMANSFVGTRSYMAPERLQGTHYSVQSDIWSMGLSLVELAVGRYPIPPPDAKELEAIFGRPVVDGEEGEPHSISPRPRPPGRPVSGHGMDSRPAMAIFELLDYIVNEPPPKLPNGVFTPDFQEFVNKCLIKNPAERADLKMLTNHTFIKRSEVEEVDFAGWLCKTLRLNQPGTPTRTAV
T2 sequence (Q02750 whole entry, looked up): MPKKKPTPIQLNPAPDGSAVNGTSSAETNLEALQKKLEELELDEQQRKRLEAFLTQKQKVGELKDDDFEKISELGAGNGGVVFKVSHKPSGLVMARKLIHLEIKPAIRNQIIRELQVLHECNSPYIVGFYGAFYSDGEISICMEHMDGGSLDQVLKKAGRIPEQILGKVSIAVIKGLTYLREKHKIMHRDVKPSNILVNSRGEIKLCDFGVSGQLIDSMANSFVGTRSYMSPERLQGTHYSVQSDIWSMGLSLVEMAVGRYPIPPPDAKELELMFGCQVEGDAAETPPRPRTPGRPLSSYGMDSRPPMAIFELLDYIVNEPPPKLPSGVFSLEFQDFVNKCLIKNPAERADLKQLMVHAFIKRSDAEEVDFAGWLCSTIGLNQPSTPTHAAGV
Chain of Vascular endothelial growth factor receptor 1 (P17948 whole entry): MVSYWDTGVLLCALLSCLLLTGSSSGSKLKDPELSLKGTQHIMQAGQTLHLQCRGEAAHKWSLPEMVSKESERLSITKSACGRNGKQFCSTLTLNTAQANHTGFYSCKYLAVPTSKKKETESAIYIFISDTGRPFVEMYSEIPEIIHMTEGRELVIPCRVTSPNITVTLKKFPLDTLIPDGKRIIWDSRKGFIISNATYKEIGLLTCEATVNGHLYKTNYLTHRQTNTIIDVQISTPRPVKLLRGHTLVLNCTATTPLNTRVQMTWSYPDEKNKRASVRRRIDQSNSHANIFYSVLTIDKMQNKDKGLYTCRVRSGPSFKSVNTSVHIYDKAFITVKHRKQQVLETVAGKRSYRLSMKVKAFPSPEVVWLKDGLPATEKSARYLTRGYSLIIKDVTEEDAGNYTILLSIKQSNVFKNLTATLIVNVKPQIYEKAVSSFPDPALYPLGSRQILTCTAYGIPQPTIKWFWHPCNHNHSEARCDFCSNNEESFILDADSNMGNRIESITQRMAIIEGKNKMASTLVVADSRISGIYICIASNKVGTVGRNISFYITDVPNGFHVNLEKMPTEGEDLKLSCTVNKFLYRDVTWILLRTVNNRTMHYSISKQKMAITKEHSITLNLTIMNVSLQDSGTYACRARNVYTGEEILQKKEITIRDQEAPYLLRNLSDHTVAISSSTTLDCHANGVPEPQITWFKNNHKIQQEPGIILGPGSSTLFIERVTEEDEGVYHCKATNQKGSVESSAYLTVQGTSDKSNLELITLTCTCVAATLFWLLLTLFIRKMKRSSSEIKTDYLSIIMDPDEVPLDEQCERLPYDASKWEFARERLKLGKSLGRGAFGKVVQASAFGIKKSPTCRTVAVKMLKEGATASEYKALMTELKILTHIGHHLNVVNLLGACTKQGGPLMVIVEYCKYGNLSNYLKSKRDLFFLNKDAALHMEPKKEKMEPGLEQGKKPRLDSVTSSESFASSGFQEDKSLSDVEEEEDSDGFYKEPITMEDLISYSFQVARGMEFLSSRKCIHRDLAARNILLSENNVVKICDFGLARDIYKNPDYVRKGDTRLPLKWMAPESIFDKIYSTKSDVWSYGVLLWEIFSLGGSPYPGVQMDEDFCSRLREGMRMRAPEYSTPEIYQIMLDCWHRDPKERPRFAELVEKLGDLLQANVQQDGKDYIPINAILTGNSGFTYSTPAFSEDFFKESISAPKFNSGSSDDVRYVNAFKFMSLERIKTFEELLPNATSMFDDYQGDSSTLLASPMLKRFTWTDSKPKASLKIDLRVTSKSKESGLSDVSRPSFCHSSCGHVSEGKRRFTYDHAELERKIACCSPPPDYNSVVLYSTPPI
Chain of RAC-alpha serine/threonine-protein kinase (P31749 whole entry): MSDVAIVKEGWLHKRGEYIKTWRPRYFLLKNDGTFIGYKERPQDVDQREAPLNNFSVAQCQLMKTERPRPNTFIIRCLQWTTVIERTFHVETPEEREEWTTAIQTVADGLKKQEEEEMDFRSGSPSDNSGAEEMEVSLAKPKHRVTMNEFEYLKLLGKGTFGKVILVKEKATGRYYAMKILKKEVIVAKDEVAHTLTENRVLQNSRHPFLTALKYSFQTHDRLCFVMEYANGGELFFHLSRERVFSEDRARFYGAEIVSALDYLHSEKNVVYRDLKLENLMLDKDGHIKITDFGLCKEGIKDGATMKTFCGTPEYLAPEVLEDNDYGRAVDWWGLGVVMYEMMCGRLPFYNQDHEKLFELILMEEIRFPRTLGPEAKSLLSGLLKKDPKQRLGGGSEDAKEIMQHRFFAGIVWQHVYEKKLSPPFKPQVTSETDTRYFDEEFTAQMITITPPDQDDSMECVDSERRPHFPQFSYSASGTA
Chain of Hepatocyte growth factor receptor (P08581 whole entry): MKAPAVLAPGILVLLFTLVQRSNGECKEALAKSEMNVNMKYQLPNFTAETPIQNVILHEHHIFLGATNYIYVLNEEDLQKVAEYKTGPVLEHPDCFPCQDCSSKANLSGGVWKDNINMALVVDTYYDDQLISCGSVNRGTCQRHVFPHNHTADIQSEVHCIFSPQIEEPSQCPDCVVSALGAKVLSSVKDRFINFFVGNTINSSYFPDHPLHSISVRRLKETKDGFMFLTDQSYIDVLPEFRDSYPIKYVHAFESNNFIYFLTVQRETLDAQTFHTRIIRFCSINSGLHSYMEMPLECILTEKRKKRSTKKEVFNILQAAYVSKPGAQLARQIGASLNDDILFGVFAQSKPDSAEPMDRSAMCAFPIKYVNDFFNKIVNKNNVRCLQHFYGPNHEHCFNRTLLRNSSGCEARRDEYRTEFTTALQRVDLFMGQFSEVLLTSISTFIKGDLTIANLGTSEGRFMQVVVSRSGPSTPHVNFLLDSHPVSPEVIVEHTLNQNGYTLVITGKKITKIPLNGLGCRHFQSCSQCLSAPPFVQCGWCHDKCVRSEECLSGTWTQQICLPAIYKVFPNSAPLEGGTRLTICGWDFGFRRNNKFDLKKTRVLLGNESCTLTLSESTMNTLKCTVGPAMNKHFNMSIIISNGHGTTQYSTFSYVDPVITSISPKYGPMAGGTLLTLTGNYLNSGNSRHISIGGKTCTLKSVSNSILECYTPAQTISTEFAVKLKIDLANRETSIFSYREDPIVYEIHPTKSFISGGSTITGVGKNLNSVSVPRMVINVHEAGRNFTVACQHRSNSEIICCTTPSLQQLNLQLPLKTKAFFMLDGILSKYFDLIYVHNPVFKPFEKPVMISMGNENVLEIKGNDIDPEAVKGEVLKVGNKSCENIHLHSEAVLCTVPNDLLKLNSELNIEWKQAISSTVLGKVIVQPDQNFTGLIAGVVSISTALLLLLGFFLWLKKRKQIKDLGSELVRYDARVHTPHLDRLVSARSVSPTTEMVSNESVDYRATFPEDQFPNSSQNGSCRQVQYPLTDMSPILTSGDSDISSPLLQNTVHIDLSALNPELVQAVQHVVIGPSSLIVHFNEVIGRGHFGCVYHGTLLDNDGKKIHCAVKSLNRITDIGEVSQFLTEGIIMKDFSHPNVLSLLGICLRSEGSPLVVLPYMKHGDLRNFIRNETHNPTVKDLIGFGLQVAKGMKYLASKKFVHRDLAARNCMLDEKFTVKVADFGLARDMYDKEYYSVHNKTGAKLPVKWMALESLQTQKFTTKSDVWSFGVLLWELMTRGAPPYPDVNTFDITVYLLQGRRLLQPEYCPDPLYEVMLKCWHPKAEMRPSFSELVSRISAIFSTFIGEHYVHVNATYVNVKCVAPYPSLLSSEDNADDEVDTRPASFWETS
Chain of Mitogen-activated protein kinase 11 (Q15759 whole entry): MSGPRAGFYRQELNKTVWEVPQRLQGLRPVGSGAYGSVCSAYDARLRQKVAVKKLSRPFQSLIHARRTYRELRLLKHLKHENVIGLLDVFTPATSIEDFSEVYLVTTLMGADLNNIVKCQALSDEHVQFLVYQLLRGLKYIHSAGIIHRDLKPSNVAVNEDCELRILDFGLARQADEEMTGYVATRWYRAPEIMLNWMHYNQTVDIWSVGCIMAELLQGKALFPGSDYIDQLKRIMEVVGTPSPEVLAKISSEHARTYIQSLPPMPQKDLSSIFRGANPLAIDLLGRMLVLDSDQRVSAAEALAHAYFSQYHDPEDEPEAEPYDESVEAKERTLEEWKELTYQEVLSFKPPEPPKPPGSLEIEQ
Chain of Cyclin-dependent kinase 6 (Q00534 whole entry): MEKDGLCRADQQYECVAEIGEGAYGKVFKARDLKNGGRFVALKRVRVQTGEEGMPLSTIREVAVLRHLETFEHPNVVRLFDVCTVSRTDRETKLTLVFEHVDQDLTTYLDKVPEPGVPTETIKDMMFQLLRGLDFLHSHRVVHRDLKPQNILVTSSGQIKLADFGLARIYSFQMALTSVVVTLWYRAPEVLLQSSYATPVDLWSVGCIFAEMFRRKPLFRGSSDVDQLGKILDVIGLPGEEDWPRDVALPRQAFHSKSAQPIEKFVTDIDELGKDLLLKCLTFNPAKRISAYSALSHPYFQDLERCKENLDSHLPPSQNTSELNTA

CC(=O)c1ccc(N2CCN(C(=O)CN3CC[C@@H](C(=O)Nc4ccc(O)c(Cl)c4)C3)CC2)cc1
IC50 [1]: 28.8 µM | IC50 [2]: 2.6 µM | IC50 [3]: > 30 µM | IC50 [4]: > 30 µM | IC50 [5]: > 50 µM | IC50 [6]: > 30 µM | IC50 [7]: > 30 µM | IC50 [8]: > 30 µM | IC50 [9]: > 30 µM | IC50 [10]: > 30 µM | IC50 [11]: > 30 µM | IC50 [12]: > 30 µM | IC50 [13]: > 30 µM | IC50 [14]: > 30 µM | IC50 [15]: > 30 µM | IC50 [16]: > 30 µM | IC50 [17]: > 30 µM | IC50 [18]: > 30 µM | IC50 [19]: > 30 µM | IC50 [20]: > 30 µM | IC50 [21]: > 30 µM | IC50 [22]: > 30 µM | IC50 [23]: 27 µM | IC50 [24]: > 50 µM | IC50 [25]: > 50 µM | IC50 [26]: > 20 µM | IC50 [27]: > 50 µM | IC50 [28]: > 50 µM | IC50 [29]: > 50 µM | IC50 [30]: > 50 µM | inhibition [31]: Dose-dependent effect | inhibition [32]: Dose-dependent effect | IC50 [33]: 11.5 µM | IC50 [34]: 10.8 µM | IC50 [35]: > 100 µM | Activity [36]: inactive | Activity [37]: inactive | Kd [38]: 0.14 µM | Kd [39]: 0.05 µM | IC50 [40]: 0.36 µM
